Reference: ChEMBL document CHEMBL1671639, “Sitamaquine sensitivity in Leishmania species is not mediated by drug accumulation in acidocalcisomes” (Antimicrob Agents Chemother, 2008)
pEC50: −log10 of the molar value.

Key:
[1] = tested on: Leishmania donovani; experiment: Drug uptake in Leishmania donovani at 10 uM for 10 mins by flow cytometry in presence of nigericin; type: ADME, organism-based; details: in vivo
[2] = tested on: Leishmania infantum; experiment: Antiparasitic activity against Leishmania infantum MHOM/ES/1993/BCN-99 after 3 days by Alamar blue assay; type: functional, organism-based; details: MHOM/ES/1993/BCN-99, 72 h
Method in brief: (§1)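 Promastigotes grown at 28°C in RPMI 1640-modified medium with 20% heat-inactivated FBS and harvested after 48 h of growth. Exposed to increasing sitamaquine concentrations for 72 h at 28°C. Growth read by Alamar Blue fluorescence (excitation 530 nm, emission 585 nm). EC50 taken as the concentration giving 50% growth inhibition. Run three times in duplicate.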

[3] = tested on: Leishmania donovani; experiment: Drug uptake in Leishmania donovani at 5 uM after 15 mins at 4 degC by liquid scintillation counting; type: ADME, organism-based; details: in vivo, 0.25 h
Method in brief: (§2)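 PBS-washed parasites at 2 × 10^7/ml in HBS (pH 7) were incubated with 5 μM [14C]sitamaquine for 15 min at 28°C or 4°C. Washing was 10 min on ice in PBS or PBS with 100 μM unlabeled sitamaquine, then twice in PBS. Cell-associated radioactivity in 1% Triton X-100 lysates was counted by liquid scintillation and related to Bradford protein.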

[4] = tested on: Leishmania mexicana; experiment: Antiparasitic activity against Leishmania mexicana M9012 after 3 days by Alamar blue assay; type: functional, organism-based; details: M9012, 72 h; method in brief: as §1
[5] = tested on: Leishmania donovani; experiment: Drug uptake in Leishmania donovani at 5 uM after 15 mins at 28 degC by liquid scintillation counting; type: ADME, organism-based; details: in vivo, 0.25 h; method in brief: as §2
[6] = tested on: Leishmania braziliensis; experiment: Antiparasitic activity against Leishmania braziliensis MHOM/PE/03/LH2419 after 3 days by Alamar blue assay; type: functional, organism-based; details: MHOM/PE/03/LH2419, 72 h; method in brief: as §1
[7] = tested on: Leishmania donovani; experiment: Drug uptake in Leishmania donovani MHOM/ET/67/L82 assessed as reduction in fluorescence of LysoTracker Green by Flow cytometry analysis; type: ADME, organism-based; details: in vivo
Method in brief: (§3)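 Promastigotes at 4 × 10^6 cells/ml were loaded with 100 nM LysoTracker Green DND-26 in HBS for 10 min at 28°C. They were then exposed to 1, 10 or 30 μM sitamaquine for 15 min at 28°C, washed and resuspended in PBS. Flow cytometry used 488 nm excitation and 515–545 nm emission after gating out dead cells and debris. Signal expressed as % of untreated.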

[8] = tested on: Leishmania tropica; experiment: Drug uptake in Leishmania tropica MHOM/SU/60/LCR-L39 assessed as reduction in fluorescence of LysoTracker Green by Flow cytometry analysis; type: ADME, organism-based; details: in vivo; method in brief: as §3
[9] = tested on: Leishmania tropica; experiment: Antiparasitic activity against Leishmania tropica MHOM/SU/60/LCR-L39 after 3 days by Alamar blue assay; type: functional, organism-based; details: MHOM/SU/60/LCR-L39, 72 h; method in brief: as §1
[10] = tested on: Leishmania donovani; experiment: Antiparasitic activity against Leishmania donovani MHOM/ET/67/L82 after 3 days by Alamar blue assay; type: functional, organism-based; details: MHOM/ET/67/L82, 72 h; method in brief: as §1
[11] = tested on: Leishmania donovani; experiment: Drug uptake in Leishmania donovani at 5 uM after 15 mins at pH 8 by liquid scintillation counting; type: ADME, organism-based; details: in vivo, pH 8, 0.25 h
Method in brief: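 Parasites were incubated at 28°C with [14C]sitamaquine in HBS adjusted to various pHs, up to pH 8. Cells were chilled, then washed 10 min on ice in PBS with 100 μM sitamaquine and twice in PBS. Uptake was quantified by liquid scintillation counting of Triton X-100 lysates, with Bradford protein. Means of three independent experiments.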

[12] = tested on: Leishmania donovani; experiment: Drug uptake in Leishmania donovani MHOM/IN/80/DD8 assessed as reduction in fluorescence of LysoTracker Green by Flow cytometry analysis; type: ADME, organism-based; details: in vivo; method in brief: as §3
[13] = tested on: Leishmania donovani; experiment: Drug uptake in Leishmania donovani at 10 uM for 10 mins by flow cytometry in presence of 20 mM NH4Cl acidic organelles alkalinization inducer; type: ADME, organism-based; details: in vivo
[14] = tested on: Leishmania donovani; experiment: Drug uptake in Leishmania donovani at 10 uM for 10 mins by flow cytometry in presence of ionophores monensin; type: ADME, organism-based; details: in vivo
[15] = tested on: Leishmania sp.; experiment: Antiparasitic activity against promastigotes of Leishmania sp. after 3 days by Alamar blue assay; type: functional, organism-based; details: 72 h; method in brief: as §1
[16] = tested on: Leishmania tropica; experiment: Drug uptake in Leishmania tropica MHOM/SU/74/SAF-K27 assessed as reduction in fluorescence of LysoTracker Green by Flow cytometry analysis; type: ADME, organism-based; details: in vivo; method in brief: as §3
[17] = tested on: Leishmania major; experiment: Drug uptake in AP3-complemented Leishmania major MHOM/JL/80/Friedlin at 5 uM for 15 mins by liquid scintillation counting; type: ADME, organism-based; details: in vivo, 0.25 h; method in brief: as §2
[18] = tested on: Leishmania donovani; experiment: Drug uptake in 1 mM N-ethylmaleimde pretreated Leishmania donovani at 5 uM after 15 mins by liquid scintillation counting; type: ADME, organism-based; details: in vivo, 0.25 h
Method in brief: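 Parasites were treated with 1 mM NEM for 15 min on ice, then resuspended in fresh HBS. Cells at 2 × 10^7/ml were given 5 μM [14C]sitamaquine for 15 min at 28°C. Washing was 10 min on ice in PBS with 100 μM sitamaquine, then twice in PBS. Lysates in 1% Triton X-100 were read by scintillation counting, with Bradford protein.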

[19] = tested on: Leishmania major; experiment: Antiparasitic activity against amastigotes of delta-null mutant Leishmania major AP3 after 3 days by Alamar blue assay; type: functional, organism-based; details: AP3, 72 h
[20] = tested on: Leishmania major; experiment: Antiparasitic activity against wild type amastigotes of Leishmania major AP3-complemented after 3 days by Alamar blue assay; type: functional, organism-based; details: 72 h
[21] = tested on: Leishmania major; experiment: Drug uptake in Leishmania major MHOM/JL/80/Friedlin AP3delta-null mutant at 5 uM for 15 mins by liquid scintillation counting; type: ADME, organism-based; details: in vivo, 0.25 h
Method in brief: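 Promastigotes from 48-h cultures were washed in PBS and resuspended at 2 × 10^7/ml in HEPES-buffered saline, pH 7. They were exposed to 5 μM [14C]sitamaquine for 15 min, chilled on ice, then washed 10 min on ice in PBS with 100 μM unlabelled sitamaquine and twice more in PBS. Pellets were lysed in 1% Triton X-100. Scintillation counts were normalised to Bradford protein.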

CCN(CC)CCCCCCNc1cc(OC)cc2c(C)ccnc12.Cl.Cl
Drug uptake [1]: Not Active
pEC50 [2]: 5.02
Drug uptake [3]: Active
pEC50 [4]: 5.02
Drug uptake [5]: Active
pEC50 [6]: 5.02
Drug uptake [7]: Active
Drug uptake [8]: Active
pEC50 [9]: 5.02
pEC50 [10]: 5.02
Drug uptake [11]: Active
Drug uptake [12]: Active
Drug uptake [13]: Not Active
Drug uptake [14]: Not Active
pEC50 [15]: 5.24
Drug uptake [16]: Active

CCN(CC)CCCCCCNc1cc(O[14CH3])cc2c(C)ccnc12.Cl.Cl
Drug uptake [17]: Active
Drug uptake [18]: Active
pEC50 [19]: 5.41
pEC50 [20]: 5.37
Drug uptake [21]: Not Active
